According to PubChem BioAssay AID652011 (Sanford-Burnham Center for Chemical Genomics, 2013):
Where “and” joins values, the source holds several entries; their conditions need not be identical. Equal values may be shown once.

molecular target: Endothelial PAS domain-containing protein 1 (Homo sapiens) (UniProt Q99814); test: HIF-1a and HIF-2a reporter inhibitors, SAR follow-up, cell-based, luminescence, MIAPaCa-2, 786-0, panel (AID 652011); details: MIAPaCa-2/PANC HIF reporter, luciferase luminescence, desferoxamine, overnight, HIF2a PANC, run 2; at 99 µM (top of the series)
In short: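 Probe or stimulus: desferoxamine stimulus / Schedule: overnight compound incubation at 37 °C, 10 min reagent / Dosing: compounds from 10 mM and 0.3125 mM stocks, 1% DMSO final / Signal: luciferase luminescence with One-Glo reagent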

Endothelial PAS domain-containing protein 1 (Homo sapiens), sequence (Q99814 whole entry, looked up, the tested form may be a part): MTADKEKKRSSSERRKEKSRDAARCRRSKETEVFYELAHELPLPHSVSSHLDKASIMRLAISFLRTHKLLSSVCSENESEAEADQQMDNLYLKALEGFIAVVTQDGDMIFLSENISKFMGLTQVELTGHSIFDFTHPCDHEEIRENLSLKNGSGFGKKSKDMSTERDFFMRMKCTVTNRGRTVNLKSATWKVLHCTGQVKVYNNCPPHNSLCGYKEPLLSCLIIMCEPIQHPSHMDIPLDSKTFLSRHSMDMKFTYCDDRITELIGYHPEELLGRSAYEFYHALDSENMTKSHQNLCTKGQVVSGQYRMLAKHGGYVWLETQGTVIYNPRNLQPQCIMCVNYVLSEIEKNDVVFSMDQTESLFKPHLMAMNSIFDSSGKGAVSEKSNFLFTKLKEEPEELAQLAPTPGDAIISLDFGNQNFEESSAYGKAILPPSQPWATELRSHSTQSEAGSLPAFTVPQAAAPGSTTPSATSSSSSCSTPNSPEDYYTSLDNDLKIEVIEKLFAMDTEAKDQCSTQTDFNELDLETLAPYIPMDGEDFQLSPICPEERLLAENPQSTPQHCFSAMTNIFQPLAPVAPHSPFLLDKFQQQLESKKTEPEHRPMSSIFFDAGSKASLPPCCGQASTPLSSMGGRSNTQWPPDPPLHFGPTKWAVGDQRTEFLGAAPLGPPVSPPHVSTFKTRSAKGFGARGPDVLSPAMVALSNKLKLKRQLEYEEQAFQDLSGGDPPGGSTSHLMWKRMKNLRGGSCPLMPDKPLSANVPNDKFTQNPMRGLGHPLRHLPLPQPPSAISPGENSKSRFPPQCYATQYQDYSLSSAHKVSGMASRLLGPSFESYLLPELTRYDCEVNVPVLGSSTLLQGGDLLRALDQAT

Row | Compound | inhibition
1 | CCc1ccc(-c2noc(CCC(=O)NC3CC3)n2)cc1 | -46.2%
2 | CCCCc1ccc(-c2noc(CCC(=O)NC)n2)cc1 | -4.31%
3 | O=C(O)CCc1nc(-c2ccccc2)no1 | 45.4%
4 | CC(C)(C)c1ccc(-c2noc(CCC(=O)NCC3CCCO3)n2)cc1 (stereo unspecified) | 16.7%
5 | C=CCNC(=O)CCc1nc(-c2ccc(C(C)(C)C)cc2)no1 | 82%
6 | CC(C)(C)c1ccc(-c2noc(CCC(=O)N3CCCCC3)n2)cc1 | 106%
7 | CC(C)(C)c1ccc(-c2noc(CCC(=O)NC3CC3)n2)cc1 | 50%
8 | CCCCc1ccc(-c2noc(CCC(=O)NC3CC3)n2)cc1 | 16%
9 | CC(C)c1ccc(-c2noc(CCC(=O)NC(C)(C)C)n2)cc1 | 90%
10 | CCNC(=O)CCc1nc(-c2ccccc2C)no1 | -1.15%
11 | CCNC(=O)CCc1nc(-c2ccc(C(C)(C)C)cc2)no1 | 84.7% and 55.9%
